The test system of one data set is Escherichia coli. Kind of data set: Antimicrobial activity against tolc-defecient Escherichia coli BW25113 after 17 hrs by two-fold serial dilution technique. The format is functional. The settings on record: BW25113, 17 h. An outline of the steps: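 MIC by serial dilution following a CLSI protocol. E. coli BW25113 ΔtolC was grown in M8 medium.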
Data set [1] has as its system Caulobacter vibrioides. Nature of the data set: Antimicrobial activity against Caulobacter crescentus CB15N after 17 hrs by two-fold serial dilution technique. The format is functional.
A short description of data set [2]: Solubility of the compound by light scattering fluorescence spectrophotometry. The format is physicochemical. An outline of the steps: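 Solubility was measured in M8 medium containing 2% DMSO by a light-scattering assay.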
For data set [3], the system named is Caulobacter vibrioides. Nature of the data set: Antimicrobial activity against Caulobacter crescentus CB15N assessed as cell division arrest after the initiation of midcell constriction at MIC after 17 hrs by phase contrast microscopy. The format is functional, organism-based. An outline of the steps:
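C. crescentus CB15N cells were incubated with compound for 17 h, then imaged to score cell-division phenotype at the midcell constriction stage.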

The subject of another data set is Vibrio cholerae. Nature of the data set: Antimicrobial activity against clinical isolates of Vibrio cholerae by serial dilution technique. It counts as functional.
The next data set relates to Klebsiella aerogenes. Nature of the data set: Antimicrobial activity against clinical isolates of Enterobacter aerogenes by serial dilution technique. It counts as functional. Put shortly: (§1)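 Clinical pathogenic isolates were tested for growth inhibition in M8 medium.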
The next data set deals with Salmonella typhimurium. Kind of data set: Antimicrobial activity against clinical isolates of Salmonella typhimurium by serial dilution technique. The format is functional, Salmonella enterica subsp. enterica serovar Typhimurium. The settings on record: Salmonella enterica. An outline of the steps: as §1
For the next data set, the system named is Shigella boydii. Nature of the data set: Antimicrobial activity against clinical isolates of Shigella boydii by serial dilution technique. The format is functional. An outline of the steps: as §1
Another data set deals with Acinetobacter baumannii. Nature of the data set: Antimicrobial activity against clinical isolates of Acinetobacter baumannii by serial dilution technique. It counts as functional. An outline of the steps: as §1
Another data set concerns Klebsiella pneumoniae. Kind of data set: Antimicrobial activity against clinical isolates of Klebsiella pneumoniae by serial dilution technique. It counts as functional. Put shortly: as §1
Another data set concerns Morganella morganii. Nature of the data set: Antimicrobial activity against clinical isolates of Morganella morganii by serial dilution technique. The format is functional. Put shortly: as §1
Data set [4] has as its system Caulobacter vibrioides. Nature of the data set: Bacteristatic activity against Caulobacter crescentus CB15N assessed as inhibition of cell growth at 2.5 to 20 uM by plate reader analysis. It counts as functional, organism-based.

Converted amounts (≈) assume the structure as drawn. The source made the active and inactive calls. No cut-off for these calls is given here.

Consider `Cc1nc2ccccc2n1CCC(=O)NNCc1c(O)ccc2ccccc12`, for which the figures for the minimal inhibitory concentration (MIC) in the data set on Escherichia coli and in the data set with Caulobacter vibrioides [1] were 50 µM (≈ 18.7 µg/mL) and 40 µM (≈ 15 µg/mL), respectively.

Consider `CN(C)Cc1nc2ccccc2n1CCC(=O)N/N=C/c1c(O)ccc2ccccc12`, for which the values for the MIC in the data set with Escherichia coli and against Caulobacter vibrioides [1] were 12.5 µM (≈ 5.19 µg/mL) and 5 µM (≈ 2.08 µg/mL), respectively. Also, the kinetic solubility (in general, the concentration staying in solution when a stock, usually in DMSO, is diluted into the medium) in [2] is 90 µM (≈ 37.4 µg/mL).

As for `Cc1nc2cc(Cl)c(Cl)cc2n1CCC(=O)N/N=C/c1c(O)ccc2ccccc12`, the outcome in the data set with Caulobacter vibrioides [3] and with Caulobacter vibrioides [4] was Active. Further, the minimum inhibitory concentration (MIC) (in general, the lowest concentration found to suppress growth) is 6.3 µM (≈ 2.78 µg/mL) against Escherichia coli; 3.8 µM (≈ 1.68 µg/mL) in the data set on Caulobacter vibrioides [1]; 3 µM (≈ 1.32 µg/mL) in the data set on Vibrio cholerae; 12 µM (≈ 5.3 µg/mL) against Klebsiella aerogenes; 25 µM (≈ 11 µg/mL) in the data set on Salmonella typhimurium; 25 µM (≈ 11 µg/mL) against Shigella boydii. Moreover, the figures for the MIC in the data set on Acinetobacter baumannii, against Klebsiella pneumoniae and against Morganella morganii were 50 µM (≈ 22.1 µg/mL), 50 µM (≈ 22.1 µg/mL) and over 50 µM, respectively. This compound also gave a kinetic solubility in data set [2] of 90 µM (≈ 39.7 µg/mL).

Take `Cc1nc2ccncc2n1CCC(=O)N/N=C/c1c(O)ccc2ccccc12`: the values for the MIC against Escherichia coli and against Caulobacter vibrioides [1] were 25 µM (≈ 9.34 µg/mL) and 10 µM (≈ 3.73 µg/mL), respectively.

As for `Cc1nc2cc(Cl)ccc2n1CCC(=O)N/N=C/c1c(O)ccc2ccccc12`, the outcome with Caulobacter vibrioides [3] and with Caulobacter vibrioides [4] was Active. For the same compound, the results for the MIC with Escherichia coli and with Caulobacter vibrioides [1] were 7.5 µM (≈ 3.05 µg/mL) and 5 µM (≈ 2.03 µg/mL), respectively. The solubility (kinetic) in [2] turned out to be 210 µM (≈ 85.4 µg/mL).

In the case of `Cc1nc2ccccc2n1CCC(=O)N/N=C/c1ccc(F)c2ccccc12`, the MIC against Escherichia coli is over 50 µM; with Caulobacter vibrioides [1], over 20 µM.

On to `O=C(CCn1c(C(F)(F)F)nc2ccccc21)N/N=C/c1c(O)ccc2ccccc12`, for which the MIC against Escherichia coli is over 50 µM; with Caulobacter vibrioides [1], 7.5 µM (≈ 3.2 µg/mL). This compound registered a solubility (kinetic) in [2] of 30 µM (≈ 12.8 µg/mL).

As for `Cc1nc2cnccc2n1CCC(=O)N/N=C/c1c(O)ccc2ccccc12`, the result with Caulobacter vibrioides [3] was Active. Also, the MIC against Escherichia coli was 12.5 µM (≈ 4.67 µg/mL); in the data set on Caulobacter vibrioides [1] it was 5 µM (≈ 1.87 µg/mL). This compound also yielded a kinetic solubility in [2] of 90 µM (≈ 33.6 µg/mL).

As to `O=C(CCn1cnc2ccccc21)N/N=C/c1c(O)ccc2ccccc12`, the result with Caulobacter vibrioides [3] was Active. The MIC stood at 12.5 µM (≈ 4.48 µg/mL) against Escherichia coli and 7.5 µM (≈ 2.69 µg/mL) against Caulobacter vibrioides [1]. In [2], this compound registered a kinetic solubility of 30 µM (≈ 10.8 µg/mL).

Consider `C=CCOc1ccc2ccccc2c1/C=N/NC(=O)CCn1c(C)nc2ccccc21`, for which the results for the MIC against Escherichia coli and against Caulobacter vibrioides [1] were over 50 µM and over 20 µM, respectively.

Turning to `[N-]=[N+]=NCc1nc2ccccc2n1CCC(=O)N/N=C/c1c(O)ccc2ccccc12`, the result with Caulobacter vibrioides [3] was Active. Further, the minimal inhibitory concentration (MIC) in the data set on Escherichia coli amounted to 12.5 µM (≈ 5.17 µg/mL); in the data set with Caulobacter vibrioides [1], 5 µM (≈ 2.07 µg/mL). For the same compound, in data set [2], the kinetic solubility was found to be 20 µM (≈ 8.27 µg/mL).

On to `CC(=O)Oc1ccc2ccccc2c1/C=N/N(C(C)=O)C(=O)CCn1c(C)nc2ccccc21`, for which the minimal inhibitory concentration (MIC) is 50 µM (≈ 22.8 µg/mL) in the data set with Escherichia coli and over 40 µM in the data set on Caulobacter vibrioides [1].

Regarding `C/C(=N\NC(=O)CCn1c(C)nc2ccccc21)c1c(O)ccc2ccccc12`, the MIC with Escherichia coli was over 50 µM; against Caulobacter vibrioides [1] it was over 20 µM.

Turning to `Cc1nc2ccccc2n1CC(=O)N/N=C/c1c(O)ccc2ccccc12`, the MIC against Escherichia coli turned out to be 25 µM (≈ 8.96 µg/mL); against Caulobacter vibrioides [1] it was 5 µM (≈ 1.79 µg/mL). In data set [2], this compound displayed a solubility (kinetic) of 20 µM (≈ 7.17 µg/mL).

For the compound `Cc1nc2ccccc2n1CCC(=O)N/N=C/c1ccccc1O`, the figures for the MIC against Escherichia coli and against Caulobacter vibrioides [1] were 50 µM (≈ 16.1 µg/mL) and 15 µM (≈ 4.84 µg/mL), respectively.

As to `Cc1nc2ccccc2n1CCC(=O)N/N=C/c1c(O)ccc2cc(O)ccc12`, the MIC with Escherichia coli stood at 12.5 µM (≈ 4.86 µg/mL); with Caulobacter vibrioides [1] it was 5 µM (≈ 1.94 µg/mL).

Take `Cc1nc2ccccc2n1CCC(=O)N/N=C/c1ccc(O)c2ccccc12`: the MIC was over 50 µM with Escherichia coli and over 20 µM in the data set with Caulobacter vibrioides [1].

For `Cc1nc2ccccc2n1CCC(=O)N/N=C/c1ccc(N(C)C)c2ccccc12`, the values for the minimum inhibitory concentration (MIC) with Escherichia coli and in the data set with Caulobacter vibrioides [1] were over 50 µM and over 20 µM, respectively.

As for `Cc1nc2ccccc2n1CCCC(=O)N/N=C/c1c(O)ccc2ccccc12`, the outcome with Caulobacter vibrioides [3] was Active. Moreover, the minimum inhibitory concentration (MIC) against Escherichia coli is 10 µM (≈ 3.86 µg/mL); against Caulobacter vibrioides [1] it was 5 µM (≈ 1.93 µg/mL). In addition, the solubility (kinetic) in data set [2] was found to be 120 µM (≈ 46.4 µg/mL).

`COc1ccc2ccccc2c1/C=N/NC(=O)CCn1c(C)nc2ccccc21`: the figures for the MIC in the data set on Escherichia coli and with Caulobacter vibrioides [1] were over 50 µM and over 20 µM, respectively.

For `Cc1nc2ccccc2n1CCC(=O)N/N=C/c1c(O)ccc2ccccc12`, the result with Caulobacter vibrioides [3] was Active. Besides, the minimum inhibitory concentration (MIC) worked out at 12.5 µM (≈ 4.66 µg/mL) against Escherichia coli; 5 µM (≈ 1.86 µg/mL) against Caulobacter vibrioides [1]; 6 µM (≈ 2.23 µg/mL) in the data set with Vibrio cholerae; 50 µM (≈ 18.6 µg/mL) with Klebsiella aerogenes; 50 µM (≈ 18.6 µg/mL) in the data set with Salmonella typhimurium; 50 µM (≈ 18.6 µg/mL) in the data set on Shigella boydii. The MIC was 50 µM (≈ 18.6 µg/mL) against Acinetobacter baumannii, over 50 µM in the data set with Klebsiella pneumoniae and over 50 µM with Morganella morganii. The same compound showed a kinetic solubility in data set [2] of 20 µM (≈ 7.45 µg/mL).

On to `Cc1nccn1CCC(=O)N/N=C/c1c(O)ccc2ccccc12`, for which, in the data set with Caulobacter vibrioides [3], the outcome was Active. Further, the results for the minimal inhibitory concentration (MIC) against Escherichia coli and against Caulobacter vibrioides [1] were 12.5 µM (≈ 4.03 µg/mL) and 7.5 µM (≈ 2.42 µg/mL), respectively. Further, the kinetic solubility in data set [2] was determined as 10 µM (≈ 3.22 µg/mL).

Consider `Cc1nc2ccccc2n1CCC(=O)N/N=C/c1ccccc1F`, for which the minimum inhibitory concentration (MIC) is over 50 µM in the data set with Escherichia coli and over 20 µM against Caulobacter vibrioides [1].

`COc1ccc2ccccc2c1/C=N/NC(=O)CCn1c(C(F)(F)F)nc2ccccc21`: the MIC with Escherichia coli is over 50 µM; in the data set with Caulobacter vibrioides [1], over 20 µM.

As to `Cc1nc2ccccc2n1CCC(=O)N/N=C/c1cccc2ccccc12`, the MIC against Escherichia coli was 50 µM (≈ 17.8 µg/mL); with Caulobacter vibrioides [1] it was over 20 µM.

Values taken from ChEMBL document CHEMBL2429825, “Structure-activity studies of divin: an inhibitor of bacterial cell division” (ACS Med Chem Lett, 2013).
